Laboratory results: ChEMBL document CHEMBL1132144, “Synthesis of 9-O-substituted derivatives of 9-hydroxy-5, 6-dimethyl-6H-pyrido[4,3-b]carbazole-1-carboxylic acid (2-(dimethylamino)ethyl)amide and their 10- and 11-methyl analogues with improved antitumor activity” (J Med Chem, 1999)

Columns and labels:
B16 = assay: Inhibition of murine B16 melanoma cell proliferation measured by the MTT assay; type: functional, cell-based; settings: Mus musculus
How it was run: (§1)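 Murine L1210 leukemia and B16 melanoma cells were grown in RPMI 1640 with 10% fetal calf serum, 2 mM L-glutamine, penicillin/streptomycin and 10 mM HEPES (pH 7.4). Cells were exposed to nine serial drug dilutions in triplicate for about four doubling times (L1210 48 h, B16 96 h), then read by microculture tetrazolium (MTT) assay. IC50 is the concentration halving optical density versus untreated controls, averaged over ≥2 independent experiments.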

L1210 = assay: Inhibition of murine L1210 leukemia cell proliferation measured by the MTT assay; type: functional, cell-based; settings: Mus musculus; how it was run: as §1
Mus musculus [1] = assay: Long-term survivors among 12 mice infected with P388 leukemia, scored on day 60 at 320 mg/kg dose; type: functional
How it was run: (§2)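 B6D2F1 mice in groups of 6–7 were inoculated ip on day 0 with 10^6 P388 cells. Dihydrochloride salts were dissolved in water and given iv on day 1 or on days 1, 5 and 9. Doses ranged from a low nontoxic dose to a toxic one. Long-term survivors were counted at day 60.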

Mus musculus [2] = assay: Long-term survivors among 12 mice infected with P388 leukemia, scored on day 60 at 80 mg/kg dose; type: functional; how it was run: as §2
Mus musculus [3] = assay: Percent median survival time of mice intraperitoneally injected with P388 leukemia was determined from tested at 80 mg/kg at day1,5,9 dose to that of control; type: functional; settings: route intraperitoneal
How it was run: (§3)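 P388 leukemia in B6D2F1 mice (groups of 6–7), 10^6 cells inoculated ip on day 0. Dihydrochloride salts were dissolved in water and given iv on day 1 or on days 1, 5, 9. Three doses were tested, then five if active. %T/C = median survival treated/control × 100, reported at the optimal dose (no toxic death, weight loss <20%), from one or two representative experiments.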

Mus musculus [4] = assay: Percent median survival time of mice injected with B16 melanoma, at a intraperitoneal compound dose of 20 mg/kg
Mus musculus [5] = assay: Long-term survivors among 12 mice infected with P388 leukemia, scored on day 60 at 240-320 mg/kg dose on day 1; type: functional; how it was run: as §2
Mus musculus [6] = assay: Percent median survival time of mice injected with P388 leukemia, at a subcutaneous compound dose of 240-320 mg/kg; type: functional
Mus musculus [7] = assay: Long-term survivors among 12 mice infected with B16 melanoma, scored on day 90 at 10 mg/kg dose on days 1-9
Mus musculus [8] = assay: Percent median survival time of mice injected with B16 melanoma, at a intraperitoneal compound dose of 10 mg/kg
Mus musculus [9] = assay: Percent median survival time of mice injected with P388 leukemia, at a intravenous compound dose of 80-160 mg/kg
Mus musculus [10] = assay: Long-term survivors among 12 mice infected with P388 leukemia, scored on day 60 at 20 mg/kg dose on day 1, 5, 9; type: functional; how it was run: as §2
Mus musculus [11] = assay: Long-term survivors among 12 mice infected with P388 leukemia, scored on day 60 at 40 mg/kg dose on day 1; type: functional; how it was run: as §2
Mus musculus [12] = assay: Percent median survival time of mice injected with P388 leukemia, at dose of 20 mg/kg on day 1, 5, 9; type: functional; how it was run: as §3
Mus musculus [13] = assay: Percent median survival time of mice injected with P388 leukemia, at dose of 40 mg/kg on day 1; type: functional; how it was run: as §3
Mus musculus [14] = assay: Long-term survivors among 21 mice infected with B16 melanoma, scored on day 90 at 5 mg/kg dose
Mus musculus [15] = assay: Percent median survival time of mice injected with B16 melanoma, at a intraperitoneal compound dose of 5 mg/kg
Mus musculus [16] = assay: Long-term survivors among 6 mice infected with P388 leukemia, scored on day 60 at 240 mg/kg dose; type: functional; how it was run: as §2
Mus musculus [17] = assay: Percent median survival time of mice intraperitoneally injected with P388 leukemia was determined from tested at 160 mg/kg at day1,5,9 dose to that of control; type: functional; settings: route intraperitoneal; how it was run: as §3
Mus musculus [18] = assay: Percent median survival time of mice intraperitoneally injected with P388 leukemia was determined from tested at 240 mg/kg at day1 dose to that of control; type: functional; settings: route intraperitoneal; how it was run: as §3
Mus musculus [19] = assay: Long-term survivors among 6 mice infected with P388 leukemia, scored on day 60 at 160 mg/kg dose; type: functional; how it was run: as §2
Mus musculus [20] = assay: Long-term survivors among 7 mice infected with B16 melanoma, scored on day 90 at 40 mg/kg dose on day 1; type: functional
Mus musculus [21] = assay: Long-term survivors among 7 mice infected with P388 leukemia, scored on day 60 at 40 mg/kg dose on day 1; type: functional
How it was run: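 B6D2F1 mice in groups of 6–7 received 10^6 P388 cells ip on day 0. Dihydrochloride salts dissolved in water were injected iv on day 1 or on days 1, 5 and 9, at three doses and then five. Read-outs were % T/C (median survival treated/control × 100) and long-term survivors on day 60, both at the optimal dose (no toxic death, weight loss <20%).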

Mus musculus [22] = assay: Percent median survival time of mice injected with P388 leukemia, at a subcutaneous compound dose of 20 mg/kg; type: functional
Mus musculus [23] = assay: Percent median survival time of mice injected with P388 leukemia, at a intravenous compound dose of 40 mg/kg
Mus musculus [24] = assay: Percent median survival time of mice injected with B16 melanoma, at a intraperitoneal compound dose of 1.25 mg/kg
Mus musculus [25] = assay: Long-term survivors among 6 mice infected with P388 leukemia, scored on day 60 at 80 mg/kg dose; type: functional; how it was run: as §2
Mus musculus [26] = assay: Long-term survivors among 6 mice infected with P388 leukemia, scored on day 60 at 40 mg/kg dose; type: functional; how it was run: as §2
Mus musculus [27] = assay: Percent median survival time of mice intraperitoneally injected with P388 leukemia was determined from tested at 80 mg/kg at day1 dose to that of control; type: functional; settings: route intraperitoneal; how it was run: as §3
Mus musculus [28] = assay: Percent median survival time of mice intraperitoneally injected with P388 leukemia was determined from tested at 40 mg/kg at day1,5,9 dose to that of control; type: functional; settings: route intraperitoneal; how it was run: as §3
Mus musculus [29] = assay: Long-term survivors among 14 mice infected with P388 leukemia, scored on day 60 at 320 mg/kg dose on day 1; type: functional; how it was run: as §2
Mus musculus [30] = assay: Percent median survival time of mice injected with P388 leukemia, at a subcutaneous compound dose of 160 mg/kg; type: functional
Mus musculus [31] = species on record: Mus musculus; assay: Long-term survivors among 14 mice infected with B16 melanoma, scored on day 90 at optimal dose on days 1-9
Mus musculus [32] = assay: Percent median survival time of mice injected with P388 leukemia, at a intravenous compound dose of 320 mg/kg
Mus musculus [33] = assay: Percent median survival time of mice injected with B16 melanoma, at a intraperitoneal compound dose of 20-40 mg/kg

Cc1c2ccnc(C(=O)NCCN(C)C)c2cc2c3cc(OC(=O)OCCCC(=O)O)ccc3n(C)c12
IC50 (B16): 4.8 nM
IC50 (L1210): 64 nM
LTS (Mus musculus [1]): 8
LTS (Mus musculus [2]): 7
T/C (Mus musculus [3]): >600%
T/C (Mus musculus [4]): 167%

Cc1c2ccnc(C(=O)NCCN(C)C)c2cc2c3cc(OC(=O)CCCCC(=O)O)ccc3n(C)c12
IC50 (B16): 5 nM
IC50 (L1210): 20.8 nM
LTS (Mus musculus [5]): 16
T/C (Mus musculus [6]): >607%
LTS (Mus musculus [7]): 4
T/C (Mus musculus [8]): >352%
T/C (Mus musculus [9]): >607%

Cc1c2c(C(=O)NCCN(C)C)nccc2c(C)c2c1c1cc(OC(=O)CCCC(=O)O)ccc1n2C
IC50 (B16): 1.4 nM
IC50 (L1210): 34 nM
LTS (Mus musculus [10]): 11
LTS (Mus musculus [11]): 11
T/C (Mus musculus [12]): >640%
T/C (Mus musculus [13]): >640%
LTS (Mus musculus [14]): 0
T/C (Mus musculus [15]): 202%

Cc1c2ccnc(C(=O)NCCN(C)C)c2cc2c3cc(OCC(O)CO)ccc3n(C)c12 (centres undefined)
IC50 (B16): 954 nM
IC50 (L1210): 500 nM
LTS (Mus musculus [16]): 0
T/C (Mus musculus [17]): 114%
T/C (Mus musculus [18]): 127%
LTS (Mus musculus [19]): 0
T/C (Mus musculus [4]): 129%

Cc1c(OC(=O)CCCCC(=O)O)ccc2c1c1cc3c(C(=O)NCCN(C)C)nccc3c(C)c1n2C
IC50 (B16): 6.4 nM
IC50 (L1210): 24.7 nM
LTS (Mus musculus [20]): 0
LTS (Mus musculus [21]): 0
T/C (Mus musculus [22]): >600%
T/C (Mus musculus [23]): 300%
T/C (Mus musculus [24]): 127%

Cc1c2ccnc(C(=O)NCCN(C)C)c2cc2c3cc(OC(=O)N(C)C)ccc3n(C)c12
IC50 (B16): 2670 nM
IC50 (L1210): 1850 nM
LTS (Mus musculus [25]): 0
LTS (Mus musculus [26]): 0
T/C (Mus musculus [27]): 124%
T/C (Mus musculus [28]): 119%
T/C (Mus musculus [4]): 161%

Cc1c2ccnc(C(=O)NCCN(C)C)c2cc2c3cc(OC(=O)CC(C)(C)CC(=O)O)ccc3n(C)c12
IC50 (B16): 3.7 nM
IC50 (L1210): 2.7 nM
LTS (Mus musculus [29]): 4
T/C (Mus musculus [30]): 404%
LTS (Mus musculus [31]): 5
T/C (Mus musculus [32]): >600%
T/C (Mus musculus [33]): >466%
